# Test results: article PMC7854954 (Clinical Pharmacology and Therapeutics, 2020)
# Read-outs that look alike come from different tables or passages of the source.
# Columns and labels:
# [1] = Binding to patient plasma proteins; type: in vitro ADME; conditions: human, plasma of patients with cancer
# [2] = cited from earlier work; for observed CL/F / observed apparent volume of distribution (V/F): population pharmacokinetic analysis in patients with cancer
# [3] = In vitro metabolism in human intestinal microsomes; type: in vitro ADME; conditions: for fumic: HIM section, fraction unbound in microsomal incubation; for microsomal CLint: human, pooled intestinal microsomes
# [4] = cited from earlier work; for observed unbound tumor concentration, median (range): patients with glioblastoma
# [5] = molecular target: ABCB1 (Homo sapiens, UniProt P08183); experiment: Bidirectional permeability and efflux, MDCKII-ABCB1 monolayers; type: in vitro ADME; conditions: for CLABCB1,vitro: Blood-CSF barrier, Eq. 2; for Papp A→B at 1 h, 1 µM: human, MDCK-MDR1, pH 7.4
# Sequence of ABCB1 (P08183 whole entry): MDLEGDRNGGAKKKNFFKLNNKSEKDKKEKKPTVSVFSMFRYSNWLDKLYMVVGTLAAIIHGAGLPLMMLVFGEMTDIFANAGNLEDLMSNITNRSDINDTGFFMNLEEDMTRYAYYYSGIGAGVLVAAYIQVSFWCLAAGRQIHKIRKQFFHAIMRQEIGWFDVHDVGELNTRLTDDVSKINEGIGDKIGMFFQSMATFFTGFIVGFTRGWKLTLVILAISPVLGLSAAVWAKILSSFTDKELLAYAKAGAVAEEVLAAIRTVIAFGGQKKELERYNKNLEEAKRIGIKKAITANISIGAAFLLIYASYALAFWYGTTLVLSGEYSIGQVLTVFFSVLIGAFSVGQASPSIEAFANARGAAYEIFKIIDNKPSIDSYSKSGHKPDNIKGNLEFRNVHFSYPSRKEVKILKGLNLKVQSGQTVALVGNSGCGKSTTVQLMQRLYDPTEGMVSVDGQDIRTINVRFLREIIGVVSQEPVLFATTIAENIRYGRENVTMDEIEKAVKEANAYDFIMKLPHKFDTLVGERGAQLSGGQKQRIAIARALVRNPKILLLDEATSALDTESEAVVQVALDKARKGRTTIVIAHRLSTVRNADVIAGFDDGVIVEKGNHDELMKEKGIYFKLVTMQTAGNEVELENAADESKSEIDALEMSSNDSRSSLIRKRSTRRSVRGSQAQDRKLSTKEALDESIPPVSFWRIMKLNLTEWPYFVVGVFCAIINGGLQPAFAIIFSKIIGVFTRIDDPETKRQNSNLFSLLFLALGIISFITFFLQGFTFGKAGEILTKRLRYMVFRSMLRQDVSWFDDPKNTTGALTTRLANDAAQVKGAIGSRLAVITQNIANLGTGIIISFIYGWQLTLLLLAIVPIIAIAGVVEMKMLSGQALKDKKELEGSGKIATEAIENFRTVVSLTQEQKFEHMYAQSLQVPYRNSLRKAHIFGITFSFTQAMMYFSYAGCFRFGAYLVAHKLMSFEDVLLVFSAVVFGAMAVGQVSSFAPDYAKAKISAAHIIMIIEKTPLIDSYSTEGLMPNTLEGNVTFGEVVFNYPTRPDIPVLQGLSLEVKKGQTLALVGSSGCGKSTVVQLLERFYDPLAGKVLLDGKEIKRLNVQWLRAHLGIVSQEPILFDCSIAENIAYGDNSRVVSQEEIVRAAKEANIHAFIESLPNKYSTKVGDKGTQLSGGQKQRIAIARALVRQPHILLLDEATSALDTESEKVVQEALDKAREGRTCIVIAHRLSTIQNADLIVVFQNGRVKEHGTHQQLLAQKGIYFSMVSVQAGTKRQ
# [6] = Passive transcellular permeability, parental MDCKII monolayers; type: in vitro ADME; conditions: dog, MDCK, pH 7.4
# Procedure, shortened: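 Bidirectional transport (apical-to-basolateral and basolateral-to-apical) across parental MDCKII cell monolayers grown on transwell filters, with pH 7.4 in both apical and basolateral chambers. Apparent permeability is reported for each direction, along with the efflux ratio. Values are mean ± SD from at least three independent experiments, each run in duplicate.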
# [7] = test system: glioblastoma; conditions: single‐agent treatment; cited from earlier work
# [8] = Whole-body PBPK model drug-specific parameters; set-up: species or system human; conditions: Observed; for Ka: estimated from observed data
# [9] = mice; cited from earlier work
# [10] = rats; cited from earlier work
# [11] = test system: CDK4; conditions: read-out: in vitro IC50 for inhibition of CDK4; cited from earlier work
# [12] = test system: CDK6; conditions: read-out: in vitro IC50 for inhibition of CDK6; cited from earlier work
# [13] = In vitro metabolism in human liver microsomes; type: in vitro ADME; conditions: for K m / Vmax: HLM; for fuinc: HLM incubation; for microsomal CLint: human, pooled liver microsomes
# [14] = Binding to brain tumor tissues; type: in vitro ADME; conditions: human, patient brain tumor tissue
# [15] = molecular target: T1, ABCG2 (Homo sapiens, UniProt Q9UNQ0); experiment: Bidirectional permeability and efflux, MDCKII-ABCG2 monolayers; type: in vitro ADME; conditions: for Papp A→B at 1 h, 1 µM: pH 7.4
# T1 sequence (Q9UNQ0 1-655): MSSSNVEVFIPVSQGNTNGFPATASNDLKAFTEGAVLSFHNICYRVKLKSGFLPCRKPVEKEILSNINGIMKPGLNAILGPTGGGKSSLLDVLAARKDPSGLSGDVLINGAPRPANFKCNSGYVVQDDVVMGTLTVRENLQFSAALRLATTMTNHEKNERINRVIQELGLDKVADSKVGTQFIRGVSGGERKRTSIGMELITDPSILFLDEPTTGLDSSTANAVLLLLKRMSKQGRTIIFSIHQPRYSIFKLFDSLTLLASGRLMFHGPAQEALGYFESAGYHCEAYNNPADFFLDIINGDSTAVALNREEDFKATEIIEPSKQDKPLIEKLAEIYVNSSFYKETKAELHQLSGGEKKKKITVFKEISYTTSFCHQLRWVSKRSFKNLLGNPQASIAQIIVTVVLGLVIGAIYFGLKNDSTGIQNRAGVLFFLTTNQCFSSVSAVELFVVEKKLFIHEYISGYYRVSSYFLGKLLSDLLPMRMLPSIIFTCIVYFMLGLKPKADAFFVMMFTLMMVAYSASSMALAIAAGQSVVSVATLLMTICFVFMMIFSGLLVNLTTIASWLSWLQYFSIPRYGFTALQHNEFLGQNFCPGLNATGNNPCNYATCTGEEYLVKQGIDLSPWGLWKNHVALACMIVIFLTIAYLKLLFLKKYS
fraction unbound [1],K m ([3]; HIM) [µM],fumic [3],microsomal CLint [3] [µL/min/mg],"CLABCB1,vitro [5] [µL/min/mg]","Papp A→B at 1 h, 1 µM [5] [×10⁻⁶ cm/s]","Papp A→B at 1 h, 1 µM [6] [×10⁻⁶ cm/s]",Lag time [8] [h],Ka [8],K m [13] [µM],fuinc [13],microsomal CLint [13] [µL/min/mg],fraction unbound [14],"Papp A→B at 1 h, 1 µM [15] [×10⁻⁶ cm/s]",SMILES,observed CL/F [2] [L/h],observed apparent volume of distribution (V/F) [2],"brain penetration K p,uu [9]","brain penetration K p,uu [10]",IC50 [11] [nM],IC50 [12] [nM],also measured
[…],[…],[…],4.29,800,[…],9.09 ± 2.21,[…],0.197,[…],[…],15.9,[…],7.98 ± 0.42,"CCN1CCN(Cc2ccc(Nc3ncc(F)c(-c4cc(F)c5nc(C)n(C(C)C)c5c4)n3)nc2)CC1 [Abemaciclib, abemaciclib]",[…],"[…]",[…],[…],[…],[…],"Vmax ([3]; HIM): 494.3 pmol/min/mg; observed CSF concentrations (range) ([4]; 10 patients, daily or twice daily oral 50–275 mg for 15 days): […]; observed mean CSF K p,uu ([4]; patients): 0.70; patients with glioblastoma who achieved stable disease [7]: […]; Vmax [13]: […]"
–,–,–,–,–,–,–,–,–,–,–,–,–,–,COc1cc2ncnc(Nc3ccc(F)c(Cl)c3)c2cc1OCCCN1CCOCC1 [gefitinib],–,–,–,–,–,–,"efflux ratio at 1 h, 1 µM ([15]; with Ko143 1 µM in the top chamber): 8.86"
0.126,70.4,[…],[…],[…],[…],[…],[…],0.367,78.1,[…],[…],[…],7.73 ± 0.25,"CC(=O)c1c(C)c2cnc(Nc3ccc(N4CCNCC4)cn3)nc2n(C2CCCC2)c1=O [Palbociclib, palbociclib]",[…],"2,342 L",[…],[…],[…],[…],–
0.125,28.8,[…],[…],[…],1.77 ± 0.82,7.17 ± 1.85,0.5,0.8,13.4,[…],23.4,0.044,[…],"CN(C)C(=O)c1cc2cnc(Nc3ccc(N4CCNCC4)cn3)nc2n1C1CCCC1 [Ribociclib, ribociclib]",–,–,–,–,[…],39,"observed apparent oral clearance (CL/F) ([2]; 900 mg q.d. for 5 days, glioblastoma patients): […]; observed median CSF K p,uu ([4]; 12 patients with glioblastoma, 900 mg q.d. for 5 days): 1.8; observed unbound tumor concentration, median (range) ([4]; enhancing tumor regions): […]; observed unbound tumor concentration, median (range) ([4]; non‐enhancing tumor regions): […]; Vmax [13]: 313.7 pmol/min/mg"
